Measured values taken from ChEMBL document CHEMBL1137629, “Antiproliferative effect of dihydroxyacetone on Trypanosoma brucei bloodstream forms: cell cycle progression, subcellular alterations, and cell death” (Antimicrob Agents Chemother, 2007).
The source made the active and inactive calls. The rule behind the calls is not given here.

Assays:
Trypanosoma brucei [1] = experiment: Effect on morphological changes in Trypanosoma brucei bloodstream form assessed as increase in cell size after 24 hrs using DAPI staining by phase-contrast microscopy; format: functional, organism-based
Trypanosoma brucei [2] = experiment: Effect on morphological changes in Trypanosoma brucei bloodstream form assessed as presence of glycosomes at 3 mM after 24 hrs by transmission electron microscopy; format: functional, organism-based
In short: (§1)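 Parasites exposed 24 h to 3 mM DHA. 10⁸ cells fixed 1 h at 4°C in 2% glutaraldehyde in 0.2 M sodium cacodylate with 0.12 M sucrose, held overnight in buffer, postfixed in 1.5% osmium tetroxide and stained with 0.5% uranyl acetate. Dehydrated in ethanol, cleared in propylene oxide, embedded in Agar 100. Sections stained with 5% uranyl acetate and 0.4% lead citrate for TEM. Rapamycin (5 μM) served as the autophagy positive control.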

Trypanosoma brucei [3] = experiment: Effect on cell cycle of Trypanosoma brucei bloodstream form assessed as induction of necrosis at 5 uM after 24 hrs using propidium iodide staining by FACS analysis; format: functional
Trypanosoma brucei [4] = experiment: Trypanocidal activity against Trypanosoma brucei bloodstream form assessed as phosphatase activity; format: functional, organism-based
In short: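 Parasites in exponential growth diluted to 2 × 10⁵ cells/ml and cultured 24 h with 1–4 mM DHA. Lysis buffer with p-nitrophenyl phosphate (in 1 M sodium acetate pH 5.5, 1% Triton X-100) added. Read at 405 nm after 6 h at 37°C. IC₅₀ derived from phosphatase activity (Bodley method).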

Trypanosoma brucei [5] = experiment: Trypanocidal activity against Trypanosoma brucei bloodstream form at 4 mM up to 24 hrs by spectrophotometry; format: functional
In short: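 Proliferation measured in complete medium (33 mM glucose, 15% serum) with a range of DHA concentrations. Cell density followed over 24 h. Triplicate, SD.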

Trypanosoma brucei [6] = experiment: Induction of programmed cell death in Trypanosoma brucei bloodstream form assessed as death of total cell population at > 4 mM up to 24 hrs using propidium iodide staining by FACS analysis
Trypanosoma brucei [7] = experiment: Induction of apoptosis-like programmed cell death in Trypanosoma brucei bloodstream form assessed as loss of mitochondrial-membrane potential at 4 mM after 24 hrs by TMRE staining; format: functional
In short: (§2)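 T. brucei MITat 1.2 (EATRO 427) bloodstream forms were grown axenically at 37°C, 5% CO₂ and exposed to DHA for 24 h. Cells at 10⁶/ml were stained with 25 nM TMRE in culture medium for 30 min at 37°C and read at once by flow cytometry. Depolarization control: valinomycin 100 nM. Lower fluorescence signifies lost membrane potential.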

Trypanosoma brucei [8] = experiment: Trypanocidal activity against Trypanosoma brucei bloodstream form assessed as induction of autophagy at 3 mM after 24 hrs by transmission electron microscopy; format: functional, organism-based; in short: as §1
Trypanosoma brucei [9] = experiment: Effect on morphological changes in Trypanosoma brucei bloodstream form assessed as increase in mitochondrion size at 3 mM after 24 hrs by transmission electron microscopy; format: functional, organism-based; in short: as §1
Trypanosoma brucei [10] = experiment: Effect on morphological changes in Trypanosoma brucei bloodstream form assessed as presence of atypical combination of number of nucleus after 24 hrs using DAPI staining by phase-contrast microscopy; format: functional, organism-based
In short: (§3)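 Bloodstream forms (MITat 1.2, EATRO 427) grown 24 h with or without DHA. Aliquots washed twice in PBS, resuspended, placed on slides and fixed with methanol. Stained 5 min with DAPI (0.1 μg/ml final), then washed. Phase-contrast and fluorescence images scored for nucleus/kinetoplast numbers (1N1K, 1N2K, 2N2K, 2N1K, abnormal). n = 4, Student's t test, SD.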

Trypanosoma brucei [11] = experiment: Effect on morphological changes in Trypanosoma brucei bloodstream form assessed as presence of kinetoplast after 24 hrs using DAPI staining by phase-contrast microscopy; format: functional, organism-based; in short: as §3
Trypanosoma brucei [12] = experiment: Effect on morphological changes in Trypanosoma brucei bloodstream form assessed as appearance of multiple folds in mitochondrion membrane at 3 mM after 24 hrs by transmission electron microscopy; format: functional, organism-based; in short: as §1
Trypanosoma brucei [13] = experiment: Effect on morphological changes in Trypanosoma brucei bloodstream form assessed as dilation of mitochondrial membrane at 3 mM after 24 hrs by transmission electron microscopy; format: functional, organism-based; in short: as §1
Trypanosoma brucei [14] = experiment: Effect on morphological changes in Trypanosoma brucei bloodstream form assessed as presence of more than one flagellum at 5 mM after 20 hrs by scanning electron microscopy; format: functional, organism-based
In short: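 Cells grown 20 h with 5 mM DHA. Fixed and stained as for TEM (glutaraldehyde, osmium tetroxide, uranyl acetate), then dehydrated through 50, 75, 95 and 100% ethanol. Critical-point dried and gold-palladium sputter-coated for scanning electron microscopy.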

Trypanosoma brucei [15] = experiment: Induction of apoptosis-like programmed cell death in Trypanosoma brucei bloodstream form assessed as loss of mitochondrial-membrane potential at 5 uM after 24 hrs by TMRE staining; format: functional
Trypanosoma brucei [16] = experiment: Trypanocidal activity against Trypanosoma brucei bloodstream form at < 1 mM; format: functional, organism-based
Trypanosoma brucei [17] = experiment: Effect on cell cycle of Trypanosoma brucei bloodstream form assessed as DNA content at 2 mM after 24 hrs using propidium iodide staining by FACS analysis; format: functional
In short: (§4)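 T. brucei bloodstream forms (MITat 1.2, strain EATRO 427), axenic culture at 37°C, 5% CO₂. Treated 24 h. At least 5 × 10⁵ cells washed in PBS, lysed hypotonically 30 min at room temperature in 10 mM phosphate buffer pH 7.4 with 6 μM digitonin. Nuclei stained with propidium iodide (10 μg/ml final) and analysed by flow cytometry for G₁/S/G₂ distribution and degraded DNA.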

Trypanosoma brucei [18] = experiment: Trypanocidal activity against Trypanosoma brucei bloodstream form at > 1 mM; format: functional, organism-based
Trypanosoma brucei [19] = experiment: Effect on cell cycle of Trypanosoma brucei bloodstream form assessed as induction of necrosis at 2 mM after 24 hrs using propidium iodide staining by FACS analysis; format: functional
In short: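 Bloodstream forms exposed 24 h at 37°C, 5% CO₂. Cells at 2 × 10⁶/ml incubated 10 min with propidium iodide (5 μg/ml), and uptake read by flow cytometry as a measure of membrane integrity. Digitonin (6 μM) served as the necrosis positive control.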

Trypanosoma brucei [20] = experiment: Effect on morphological changes in Trypanosoma brucei bloodstream form assessed as change in cell nucleus at 3 mM after 24 hrs by transmission electron microscopy; format: functional, organism-based; in short: as §1
Trypanosoma brucei [21] = experiment: Induction of apoptosis-like programmed cell death in Trypanosoma brucei bloodstream form assessed as loss of mitochondrial-membrane potential at 1 mM after 24 hrs by TMRE staining; format: functional; in short: as §2
Trypanosoma brucei [22] = experiment: Induction of necrosis in Trypanosoma brucei bloodstream form assessed as death of total cell population at > 4 mM up to 24 hrs using propidium iodide staining by FACS analysis
Trypanosoma brucei [23] = experiment: Effect on morphological changes in Trypanosoma brucei bloodstream form assessed as increase in autophagic vaculoe structures at 3 mM after 24 hrs by transmission electron microscopy; format: functional, organism-based; in short: as §1
Trypanosoma brucei [24] = experiment: Effect on cell cycle of Trypanosoma brucei bloodstream form assessed as DNA content at 5 uM after 24 hrs using propidium iodide staining by FACS analysis; format: functional; in short: as §4
Trypanosoma brucei [25] = experiment: Effect on morphological changes in Trypanosoma brucei bloodstream form assessed as increase in cisternal and vesicular structures within cytosol at 3 mM after 24 hrs by transmission electron microscopy; format: functional, organism-based; in short: as §1
Trypanosoma brucei [26] = experiment: Induction of apoptosis-like programmed cell death in Trypanosoma brucei bloodstream form assessed as loss of mitochondrial-membrane potential at 3 mM after 24 hrs by TMRE staining; format: functional; in short: as §2

O=C(CO)CO [DIHYDROXYACETONE]
Activity (Trypanosoma brucei [1]): Dose-dependent effect | Activity (Trypanosoma brucei [2]): Active | Activity (Trypanosoma brucei [3]): 4.5% | IC50 (Trypanosoma brucei [4]): 1.03 mM | Activity (Trypanosoma brucei [5]): 100% | Activity (Trypanosoma brucei [6]): Active | Activity (Trypanosoma brucei [7]): 26.8% | Activity (Trypanosoma brucei [8]): Active | Activity (Trypanosoma brucei [9]): Active | Activity (Trypanosoma brucei [10]): Dose-dependent effect | Activity (Trypanosoma brucei [11]): Dose-dependent effect | Activity (Trypanosoma brucei [12]): Active | Activity (Trypanosoma brucei [13]): Active | Activity (Trypanosoma brucei [14]): Active | Activity (Trypanosoma brucei [15]): 31.4% | Activity (Trypanosoma brucei [16]): Active | Activity (Trypanosoma brucei [17]): 9% | Activity (Trypanosoma brucei [18]): Active | Activity (Trypanosoma brucei [19]): 8.3% | Activity (Trypanosoma brucei [20]): inactive | Activity (Trypanosoma brucei [21]): 4.9% | Activity (Trypanosoma brucei [22]): Active | Activity (Trypanosoma brucei [23]): Active | Activity (Trypanosoma brucei [24]): 47% | Activity (Trypanosoma brucei [25]): Active | Activity (Trypanosoma brucei [26]): 12.3%
